The source of these data is ChEMBL document CHEMBL3745674, “Inhibitors of HIV-1 attachment: The discovery and structure-activity relationships of tetrahydroisoquinolines as replacements for the piperazine benzamide in the 3-glyoxylyl 6-azaindole pharmacophore” (Bioorg Med Chem Lett, 2016).

Data set [1] is described as follows: AUC(last) in rat at 5 mg/kg, po. In kind it is ADME, organism-based. Also noted: dose 5 mg/kg, time 0 - last, route oral. Conditions: in vivo. In a few lines:
(§1)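 Oral dosing in rat at 5 mg/kg in PEG 400/ethanol (90:10 v/v) vehicle.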

A short description of data set [2]: Cmax in rat at 5 mg/kg, po. Also noted: dose 5 mg/kg, route oral. In kind it is ADME, organism-based. Conditions: in vivo. In a few lines: as §1
Data set [3] is described as follows: Permeability of compound at pH 5.5 by PAMPA. In kind it is ADME. Conditions: read-out: permeability. In a few lines:
(§2)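 Passive permeability by PAMPA at pH 7.4 and pH 5.5, reported in nm/s.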

Data set [4] can be described thus: Volume of distribution at steady state in rat at 1 mg/kg, iv. In kind it is ADME, organism-based. Conditions: in vivo, read-out: Vdss. In a few lines:
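Intravenous dosing in rat at 1 mg/kg. Plasma clearance and volume of distribution were determined.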

The nature of data set [5]: Permeability of compound at pH 7.4 by PAMPA. In kind it is ADME. The note with it: read-out: permeability. In a few lines: as §2
Data set [6] concerns Liver. Description: Drug level in Aroclor-1254-induced rat liver S9 fraction treated with 1-(4-methoxy-7-(3-methyl-1H-1,2,4-triazol-1-yl)-1H-pyrrolo[2,3-c]pyridin-3-yl)-2-(5-(pyridin-2-yl)-3,4-dihydroisoquinolin-2(1H)-yl)ethane-1,2-dione assessed as compound formation incubated at 37 degC for 4.5 hrs. In kind it is ADME, subcellular. The note with it: s9, 4.5 h.
Data set [7] relates to Liver. Description: Drug metabolism in Aroclor-1254-induced rat liver S9 fraction assessed as 1-(1-hydroxy-5-(pyridin-2-yl)-3,4-dihydroisoquinolin-2(1H)-yl)-2-(4-methoxy-7-(3-methyl-1H-1,2,4-triazol-1-yl)-1H-pyrrolo[2,3-c]pyridin-3-yl)ethane-1,2-dione formation incubated at 37 degC for 4.5 hrs. The note with it: s9, 4.5 h. In kind it is ADME, subcellular.

`COc1cnc(-n2cnc(C)n2)c2[nH]cc(C(=O)C(=O)N3CCN(C(=O)c4ccccc4)CC3)c12` had an AUC(0-t) in data set [1] of 52 µM·h. In data set [2], this molecule displayed a peak concentration (Cmax) of 6.4 µM.

In the case of `COc1cnc(-c2cc(C(=O)O)[nH]n2)c2[nH]cc(C(=O)C(=O)N3CCc4c(cccc4-c4ccccn4)C3)c12`, in data set [3], the Papp was found to be 3.2 ×10⁻⁶ cm/s.

On to `COc1cnc(-n2cnc(C)n2)c2[nH]cc(C(=O)C(=O)N3CCc4c(ncnc4-c4ccccn4)C3)c12`, for which the Vd in data set [4] turned out to be 0.33 L/kg. The exposure AUC(0-t) in data set [1] worked out at 41 µM·h. Moreover, the concentration in data set [2] peaked (Cmax) at 10 µM. The Papp in data set [5] is 29.4 ×10⁻⁶ cm/s; in data set [3] it was 24.4 ×10⁻⁶ cm/s.

For the molecule `COc1cnc(-n2cnc(C)n2)c2[nH]cc(C(=O)C(=O)N3CCc4c(-c5ccccn5)cccc4C3O)c12` (stereo not given), the Drug metabolism result in the data set with Liver [6] was “metabolite_detected”.

With `COc1cnc(-n2cnc(C)n2)c2[nH]cc(C(=O)C(=O)N3CCc4c(cccc4-c4ccccn4)C3)c12`, the Drug metabolism result with Liver [7] is “metabolite_detected”.
